# Data published in paper PMC3947313 (Journal of neurochemistry, 2013).
# Key:
# [1] = test system: ERK2-pT202pY204; assay: Enzyme-coupled; assay type: biochemical; details: for decrease of kcat/Km (activity) toward phospho-ERK protein: STEP variant compared to wild-type STEP; for effect of mutation on activity toward phospho-ERK protein (in words): compared to the respective wild-type phosphatase
# Outline: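 Phospho-ERK2 protein was prepared using ERK2 and MEK1 expression plasmids. Initial rates were fitted to Michaelis-Menten for Km and kcat. At substrate << Km, kcat/Km came from first-order progress-curve fitting. Values are mean ± standard error.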
# [2] = test system: ERK pT202pY204 phospho-peptide; assay type: biochemical; details: compared to wild-type STEP
# Outline: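 Synthetic, HPLC-purified Tyr(P)-containing peptides were dephosphorylated at 37°C in 50 mM succinic buffer (pH 6.0), 1 mM EDTA and 2 mM DTT, ionic strength 0.15 M (NaCl). Released phosphate was measured with BIOMOL Green at 620 nm. Hydrolysis was also followed continuously by tyrosine fluorescence (excitation 280 nm, emission 305 nm). Michaelis-Menten fits gave kinetic parameters (mean ± standard error).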
molecule,measurement,setting,value
"STEP: purified striatal-enriched protein tyrosine phosphatase (human PTPN5), wild type (protein, UniProt P54829 1-565, looked up) Tyrosine-protein phosphatase …: MNYEGARSERENHAADDSEGGALDMCCSERLPGLPQPIVMEALDEAEGLQDSQREMPPPPPPSPPSDPAQKPPPRGAGSHSLTVRSSLCLFAASQFLLACGVLWFSGYGHIWSQNATNLVSSLLTLLKQLEPTAWLDSGTWGVPSLLLVFLSVGLVLVTTLVWHLLRTPPEPPTPLPPEDRRQSVSRQPSFTYSEWMEEKIEDDFLDLDPVPETPVFDCVMDIKPEADPTSLTVKSMGLQERRGSNVSLTLDMCTPGCNEEGFGYLMSPREESAREYLLSASRVLQAEELHEKALDPFLLQAEFFEIPMNFVDPKEYDIPGLVRKNRYKTILPNPHSRVCLTSPDPDDPLSSYINANYIRGYGGEEKVYIATQGPIVSTVADFWRMVWQEHTPIIVMITNIEEMNEKCTEYWPEEQVAYDGVEITVQKVIHTEDYRLRLISLKSGTEERGLKHYWFTSWPDQKTPDRAPPLLHLVREVEEAAQQEGPHCAPIIVHCSAGIGRTGCFIATSICCQQLRQEGVVDILKTTCQLRQDRGGMIQTCEQYQFVHHVMSLYEKQLSHQSPE",kcat of ERK-pT202pY204 dephosphorylation,"[1]; pH 7.0, 25°C, initial rates fitted to Michaelis-Menten, OD360",0.78 s^−1
"R242A: STEP KIM mutant R242A (protein, UniProt P54829 1-565, looked up, variant R242A) Tyrosine-protein phosphatase …: MNYEGARSERENHAADDSEGGALDMCCSERLPGLPQPIVMEALDEAEGLQDSQREMPPPPPPSPPSDPAQKPPPRGAGSHSLTVRSSLCLFAASQFLLACGVLWFSGYGHIWSQNATNLVSSLLTLLKQLEPTAWLDSGTWGVPSLLLVFLSVGLVLVTTLVWHLLRTPPEPPTPLPPEDRRQSVSRQPSFTYSEWMEEKIEDDFLDLDPVPETPVFDCVMDIKPEADPTSLTVKSMGLQEARGSNVSLTLDMCTPGCNEEGFGYLMSPREESAREYLLSASRVLQAEELHEKALDPFLLQAEFFEIPMNFVDPKEYDIPGLVRKNRYKTILPNPHSRVCLTSPDPDDPLSSYINANYIRGYGGEEKVYIATQGPIVSTVADFWRMVWQEHTPIIVMITNIEEMNEKCTEYWPEEQVAYDGVEITVQKVIHTEDYRLRLISLKSGTEERGLKHYWFTSWPDQKTPDRAPPLLHLVREVEEAAQQEGPHCAPIIVHCSAGIGRTGCFIATSICCQQLRQEGVVDILKTTCQLRQDRGGMIQTCEQYQFVHHVMSLYEKQLSHQSPE",decrease of kcat/Km (activity) toward phospho-ERK protein,"[1]; pH 7.0, 25°C",4 fold
"L251A: STEP KIM mutant L251A (protein, UniProt P54829 1-565, looked up, variant L251A) Tyrosine-protein phosphatase …: MNYEGARSERENHAADDSEGGALDMCCSERLPGLPQPIVMEALDEAEGLQDSQREMPPPPPPSPPSDPAQKPPPRGAGSHSLTVRSSLCLFAASQFLLACGVLWFSGYGHIWSQNATNLVSSLLTLLKQLEPTAWLDSGTWGVPSLLLVFLSVGLVLVTTLVWHLLRTPPEPPTPLPPEDRRQSVSRQPSFTYSEWMEEKIEDDFLDLDPVPETPVFDCVMDIKPEADPTSLTVKSMGLQERRGSNVSLTADMCTPGCNEEGFGYLMSPREESAREYLLSASRVLQAEELHEKALDPFLLQAEFFEIPMNFVDPKEYDIPGLVRKNRYKTILPNPHSRVCLTSPDPDDPLSSYINANYIRGYGGEEKVYIATQGPIVSTVADFWRMVWQEHTPIIVMITNIEEMNEKCTEYWPEEQVAYDGVEITVQKVIHTEDYRLRLISLKSGTEERGLKHYWFTSWPDQKTPDRAPPLLHLVREVEEAAQQEGPHCAPIIVHCSAGIGRTGCFIATSICCQQLRQEGVVDILKTTCQLRQDRGGMIQTCEQYQFVHHVMSLYEKQLSHQSPE",decrease of kcat/Km (activity) toward phospho-ERK protein,"[1]; pH 7.0, 25°C",7 fold
"R243A: STEP KIM mutant R243A (protein, UniProt P54829 1-565, looked up, variant R243A) Tyrosine-protein phosphatase …: MNYEGARSERENHAADDSEGGALDMCCSERLPGLPQPIVMEALDEAEGLQDSQREMPPPPPPSPPSDPAQKPPPRGAGSHSLTVRSSLCLFAASQFLLACGVLWFSGYGHIWSQNATNLVSSLLTLLKQLEPTAWLDSGTWGVPSLLLVFLSVGLVLVTTLVWHLLRTPPEPPTPLPPEDRRQSVSRQPSFTYSEWMEEKIEDDFLDLDPVPETPVFDCVMDIKPEADPTSLTVKSMGLQERAGSNVSLTLDMCTPGCNEEGFGYLMSPREESAREYLLSASRVLQAEELHEKALDPFLLQAEFFEIPMNFVDPKEYDIPGLVRKNRYKTILPNPHSRVCLTSPDPDDPLSSYINANYIRGYGGEEKVYIATQGPIVSTVADFWRMVWQEHTPIIVMITNIEEMNEKCTEYWPEEQVAYDGVEITVQKVIHTEDYRLRLISLKSGTEERGLKHYWFTSWPDQKTPDRAPPLLHLVREVEEAAQQEGPHCAPIIVHCSAGIGRTGCFIATSICCQQLRQEGVVDILKTTCQLRQDRGGMIQTCEQYQFVHHVMSLYEKQLSHQSPE",decrease of kcat/Km (activity) toward phospho-ERK protein,"[1]; pH 7.0, 25°C",6 fold
"L249A: STEP KIM mutant L249A (protein, UniProt P54829 1-565, looked up, variant L249A) Tyrosine-protein phosphatase …: MNYEGARSERENHAADDSEGGALDMCCSERLPGLPQPIVMEALDEAEGLQDSQREMPPPPPPSPPSDPAQKPPPRGAGSHSLTVRSSLCLFAASQFLLACGVLWFSGYGHIWSQNATNLVSSLLTLLKQLEPTAWLDSGTWGVPSLLLVFLSVGLVLVTTLVWHLLRTPPEPPTPLPPEDRRQSVSRQPSFTYSEWMEEKIEDDFLDLDPVPETPVFDCVMDIKPEADPTSLTVKSMGLQERRGSNVSATLDMCTPGCNEEGFGYLMSPREESAREYLLSASRVLQAEELHEKALDPFLLQAEFFEIPMNFVDPKEYDIPGLVRKNRYKTILPNPHSRVCLTSPDPDDPLSSYINANYIRGYGGEEKVYIATQGPIVSTVADFWRMVWQEHTPIIVMITNIEEMNEKCTEYWPEEQVAYDGVEITVQKVIHTEDYRLRLISLKSGTEERGLKHYWFTSWPDQKTPDRAPPLLHLVREVEEAAQQEGPHCAPIIVHCSAGIGRTGCFIATSICCQQLRQEGVVDILKTTCQLRQDRGGMIQTCEQYQFVHHVMSLYEKQLSHQSPE",decrease of kcat/Km (activity) toward phospho-ERK protein,"[1]; pH 7.0, 25°C",2.5 fold
"STEP (R242 and R243): STEP with combined mutation of R242 and R243 to alanine (protein, UniProt P54829 1-565, looked up, variant R242A R243A) Tyrosine-protein phosphatase …: MNYEGARSERENHAADDSEGGALDMCCSERLPGLPQPIVMEALDEAEGLQDSQREMPPPPPPSPPSDPAQKPPPRGAGSHSLTVRSSLCLFAASQFLLACGVLWFSGYGHIWSQNATNLVSSLLTLLKQLEPTAWLDSGTWGVPSLLLVFLSVGLVLVTTLVWHLLRTPPEPPTPLPPEDRRQSVSRQPSFTYSEWMEEKIEDDFLDLDPVPETPVFDCVMDIKPEADPTSLTVKSMGLQEAAGSNVSLTLDMCTPGCNEEGFGYLMSPREESAREYLLSASRVLQAEELHEKALDPFLLQAEFFEIPMNFVDPKEYDIPGLVRKNRYKTILPNPHSRVCLTSPDPDDPLSSYINANYIRGYGGEEKVYIATQGPIVSTVADFWRMVWQEHTPIIVMITNIEEMNEKCTEYWPEEQVAYDGVEITVQKVIHTEDYRLRLISLKSGTEERGLKHYWFTSWPDQKTPDRAPPLLHLVREVEEAAQQEGPHCAPIIVHCSAGIGRTGCFIATSICCQQLRQEGVVDILKTTCQLRQDRGGMIQTCEQYQFVHHVMSLYEKQLSHQSPE",effect of combined R-to-A mutation on ERK dephosphorylation (in words),[1]; compared to single R-to-A mutations of STEP,did not promote a further decrease
"Q462H: STEP WPD-loop mutant Q462H (protein, UniProt P54829 1-565, looked up, variant Q462H) Tyrosine-protein phosphatase …: MNYEGARSERENHAADDSEGGALDMCCSERLPGLPQPIVMEALDEAEGLQDSQREMPPPPPPSPPSDPAQKPPPRGAGSHSLTVRSSLCLFAASQFLLACGVLWFSGYGHIWSQNATNLVSSLLTLLKQLEPTAWLDSGTWGVPSLLLVFLSVGLVLVTTLVWHLLRTPPEPPTPLPPEDRRQSVSRQPSFTYSEWMEEKIEDDFLDLDPVPETPVFDCVMDIKPEADPTSLTVKSMGLQERRGSNVSLTLDMCTPGCNEEGFGYLMSPREESAREYLLSASRVLQAEELHEKALDPFLLQAEFFEIPMNFVDPKEYDIPGLVRKNRYKTILPNPHSRVCLTSPDPDDPLSSYINANYIRGYGGEEKVYIATQGPIVSTVADFWRMVWQEHTPIIVMITNIEEMNEKCTEYWPEEQVAYDGVEITVQKVIHTEDYRLRLISLKSGTEERGLKHYWFTSWPDHKTPDRAPPLLHLVREVEEAAQQEGPHCAPIIVHCSAGIGRTGCFIATSICCQQLRQEGVVDILKTTCQLRQDRGGMIQTCEQYQFVHHVMSLYEKQLSHQSPE",effect of mutation on Km for the phospho-ERK-peptide (in words),[2],significantly lower
same,effect of mutation on activity toward phospho-ERK protein (in words),[1],increase
"E543: STEP Q-loop mutant, conserved E543 mutated to arginine (protein, UniProt P54829 1-565, looked up, variant E543R) Tyrosine-protein phosphatase …: MNYEGARSERENHAADDSEGGALDMCCSERLPGLPQPIVMEALDEAEGLQDSQREMPPPPPPSPPSDPAQKPPPRGAGSHSLTVRSSLCLFAASQFLLACGVLWFSGYGHIWSQNATNLVSSLLTLLKQLEPTAWLDSGTWGVPSLLLVFLSVGLVLVTTLVWHLLRTPPEPPTPLPPEDRRQSVSRQPSFTYSEWMEEKIEDDFLDLDPVPETPVFDCVMDIKPEADPTSLTVKSMGLQERRGSNVSLTLDMCTPGCNEEGFGYLMSPREESAREYLLSASRVLQAEELHEKALDPFLLQAEFFEIPMNFVDPKEYDIPGLVRKNRYKTILPNPHSRVCLTSPDPDDPLSSYINANYIRGYGGEEKVYIATQGPIVSTVADFWRMVWQEHTPIIVMITNIEEMNEKCTEYWPEEQVAYDGVEITVQKVIHTEDYRLRLISLKSGTEERGLKHYWFTSWPDQKTPDRAPPLLHLVREVEEAAQQEGPHCAPIIVHCSAGIGRTGCFIATSICCQQLRQEGVVDILKTTCQLRQDRGGMIQTCRQYQFVHHVMSLYEKQLSHQSPE",effect of mutation on activity toward phospho-ERK protein (in words),[1],no effect
